Measured values collected from several papers.
PIK3CA E545A: Phosphatidylinositol 4,5-bisphosphate 3-kinase catalytic subunit alpha isoform (PIK3CA, Homo sapiens, UniProt P42336, E545A)
PIK3CA H1047L: Phosphatidylinositol 4,5-bisphosphate 3-kinase catalytic subunit alpha isoform (PIK3CA, Homo sapiens, UniProt P42336, H1047L)
PIK3CA I800L: Phosphatidylinositol 4,5-bisphosphate 3-kinase catalytic subunit alpha isoform (PIK3CA, Homo sapiens, UniProt P42336, I800L)
PIK3CA E542K: Phosphatidylinositol 4,5-bisphosphate 3-kinase catalytic subunit alpha isoform (PIK3CA, Homo sapiens, UniProt P42336, E542K)
PIK3CA C420R: Phosphatidylinositol 4,5-bisphosphate 3-kinase catalytic subunit alpha isoform (PIK3CA, Homo sapiens, UniProt P42336, C420R)
PIK3CA M1043I: Phosphatidylinositol 4,5-bisphosphate 3-kinase catalytic subunit alpha isoform (PIK3CA, Homo sapiens, UniProt P42336, M1043I)
PIK3CA Q546K: Phosphatidylinositol 4,5-bisphosphate 3-kinase catalytic subunit alpha isoform (PIK3CA, Homo sapiens, UniProt P42336, Q546K)
PIK3CA H1047Y: Phosphatidylinositol 4,5-bisphosphate 3-kinase catalytic subunit alpha isoform (PIK3CA, Homo sapiens, UniProt P42336, H1047Y)
PIK3CA: Phosphatidylinositol 4,5-bisphosphate 3-kinase catalytic subunit alpha isoform (PIK3CA, Homo sapiens, UniProt P42336)

CN(CCCC(F)(F)F)c1nccc(-c2cnn3ncccc23)n1
remaining binding (PIK3CA E545A; binding; 1 µM): 100%

COc1cnc(Nc2cccc(S(N)(=O)=O)c2)nc1N1CCN(c2ccccc2)CC1
remaining binding (PIK3CA H1047L; binding, competition with immobilised ligand; 1 µM): 81%

O=C(NCCCN1CCOCC1)c1ccc(Nc2nccc(-c3cc4ccccc4s3)n2)cc1
remaining binding (PIK3CA E545A; binding, competition with immobilised ligand; 1 µM): 84%

Cc1c(C(=O)O)cc(-c2ccc(C3CCNCC3)cc2)c2ccc(-c3ccc(C(F)(F)F)cc3)cc12
remaining binding (PIK3CA I800L; cell-free assay, competition with immobilised ligand; 1 µM): 100%

c1cnn2ncc(-c3ccnc(N4CCC45COC5)n3)c2c1
remaining binding (PIK3CA H1047L; binding; 1 µM): 62%

CN1CCN(c2ccc(Nc3nccc(-c4ccccc4)n3)cc2C(F)(F)F)CC1
remaining binding (PIK3CA E542K; binding; 10 µM): 70%

CC1CCCN1c1nccc(-c2cnn3ncccc23)n1 (stereo not shown)
remaining binding (PIK3CA C420R; binding; 1 µM): 72%

C=CC(=O)N1CCC(C(=O)NCC(=O)N2CCN(c3nc(-c4cnc(N)nc4C(F)F)nc(N4CCOCC4)n3)CC2)CC1
remaining binding (PIK3CA I800L; binding, competition with immobilised ligand; 1 µM): 0%

CNC(=O)[C@@H]1CC[C@@H](n2c(-c3ccc4cnccc4c3)nc3ccc(C(=O)NCc4cccc(C(N)=O)c4)cc32)C1
remaining binding (PIK3CA H1047L; binding, competition with immobilised ligand; 1 µM): 100%

C[C@H](NC(=O)c1cnc2n1[C@](C)(Cc1ccc(C#N)cc1)C(=O)N2c1cc(Cl)c(F)c(Cl)c1)C(=O)NC1(c2ccccn2)CC1
remaining binding (PIK3CA H1047L; cell-free assay, competition with immobilised ligand; 1 µM): 81%

c1cncc(-c2cccc(Nc3nccc(NC4CCCCC4)n3)c2)c1
remaining binding (PIK3CA M1043I; binding, competition with immobilised ligand; 10 µM): 84%

F[C@@H]1CCN(c2nccc(-c3cnn4ncccc34)n2)C1
remaining binding (PIK3CA C420R; binding; 1 µM): 90%

C[C@@H](c1ccc(-n2cnc3c(N)ncnc32)cc1)N1CCc2nn(C)c(Cc3ccccc3)c2C1=O
remaining binding (PIK3CA Q546K; binding, competition with immobilised ligand; 0.1 µM): 77%

CCN1CCN(Cc2ccc(C(=O)Nc3ccc(C)c(Oc4ccc5c(c4)CC(=O)N5)c3)cc2C(F)(F)F)CC1
remaining binding (PIK3CA I800L; binding, competition with immobilised ligand; 1 µM): 95%

O=C(NCC1CCOCC1)c1n[nH]cc1NC(=O)c1c(F)cccc1F
remaining binding (PIK3CA M1043I; binding, competition with immobilised ligand; 1 µM): 100%

COCCOc1nc(-c2ccc(Cl)nc2)nc2c1CN(C(=O)c1ncn3ccccc13)CC2
remaining binding (PIK3CA M1043I; cell-free assay, competition with immobilised ligand; 0.1 µM): 88%

O=C(c1ccc(Nc2ncc(Cl)c(-c3ccc(Cl)s3)n2)cc1)N1CCC(N2CCCC2)CC1
remaining binding (PIK3CA M1043I; binding, competition with immobilised ligand; 1 µM): 100%

CN1CCN(c2ccc(Nc3nccc(-c4cccc([N+](=O)[O-])c4)n3)cc2C(F)(F)F)CC1
remaining binding (PIK3CA H1047Y; binding; 10 µM): 27%

Nc1ncc2c(n1)-c1c([nH]c3ccc(C#CC4CC4)cc13)CCCC2
remaining binding (PIK3CA; binding, competition with immobilised ligand; 1 µM): 90%

COc1cnc(Nc2cccc(S(N)(=O)=O)c2)nc1N1CCN(c2ccccc2)C(=O)C1
remaining binding (PIK3CA Q546K; binding, competition with immobilised ligand; 1 µM): 100%

O=C(Nc1c[nH]nc1C(=O)NC1CCNCC1)c1cc(F)cc(F)c1
remaining binding (Phosphatidylinositol 4,5-bisphosphate 3-kinase catalytic subunit alpha isoform (PIK3CA, Homo sapiens, UniProt P42336, E545K); binding, competition with immobilised ligand; 1 µM): 64%

CC(C)CC(=O)N1CCc2nc(-c3ccc(Br)cc3)nc(N(C)Cc3ccccc3)c2C1
remaining binding (PIK3CA E542K; cell-free assay, competition with immobilised ligand; 0.1 µM): 100%

Cc1cnn2ncc(-c3ccnc(N(C)C)n3)c2c1
remaining binding (PIK3CA C420R; binding; 1 µM): 100%

O=C(c1ccc(Nc2nccc(-c3cc4ccccc4s3)n2)cc1)N1CCC(N2CCCC2)CC1
remaining binding (PIK3CA E542K; binding, competition with immobilised ligand; 1 µM): 99%

Cc1cc(C)c(-n2ccn3nc(-c4cccnc4)cc23)cc1NC(=O)c1cc(C#N)cc(S(F)(F)(F)(F)F)c1
remaining binding (PIK3CA H1047Y; cell-free assay, competition with immobilised ligand; 0.1 µM): 76.2%

O=C(c1ccc(Nc2ncc(Cl)c(-c3cc4ccccc4s3)n2)cc1)N1CCC(N2CCCC2)CC1
remaining binding (PIK3CA E545A; binding, competition with immobilised ligand; 1 µM): 99%

CN(C)c1ncc(F)c(-c2cnn3ncccc23)n1
remaining binding (PIK3CA Q546K; binding; 1 µM): 86%

CNCc1ccccc1-c1csc([C@H](C)Nc2nc(C)nc3cc(OC)c(OC)cc23)c1
remaining binding (PIK3CA M1043I; cell-free assay, competition with immobilised ligand; 1 µM): 100%

N[C@H]1CCN(c2nccc(-c3cnn4ncccc34)n2)C1
remaining binding (PIK3CA H1047L; binding; 1 µM): 75%

COc1ncc2cc3ccccc3nc2c1C#N
remaining binding (PIK3CA H1047L; cell-free assay, competition with immobilised ligand; 5 µM): 98%

O=C(NCCCN1CCOCC1)c1ccc(Nc2ncc(Cl)c(-c3ccc(Cl)s3)n2)cc1
remaining binding (PIK3CA; binding, competition with immobilised ligand; 1 µM): 100%

FC(F)(F)c1ccc2c(c1)nc(-c1cccnc1)n2C1CC1
remaining binding (PIK3CA C420R; cell-free assay, competition with immobilised ligand; 1 µM): 92%

Cc1cnc(Nc2ccc(C(=O)N3CCC(N4CCCC4)CC3)cc2)nc1-c1cc2ccccc2s1
remaining binding (PIK3CA E545A; binding, competition with immobilised ligand; 1 µM): 77%

Cc1c[nH]c2nccc(Oc3c(F)cc(Nc4cc(Cl)nc(N)n4)cc3F)c12
remaining binding (PIK3CA E545A; cell-free assay, competition with immobilised ligand; 0.1 µM): 88%
